Results taken from ChEMBL document CHEMBL5705885, “CYT387, a selective JAK1/JAK2 inhibitor: in vitro assessment of kinase selectivity and preclinical studies using cell lines and primary cells from polycythemia vera patients” (Leukemia, 2009).

Legend:
[1] = Inhibition of CDK2/cyclin A (unknown origin); parameters: species or system Homo sapiens
Aurora kinase B = Aurora kinase B (Homo sapiens, UniProt Q96GD4); test: Inhibition of AURKB (unknown origin)
Aurora kinase C = Aurora kinase C (Homo sapiens, UniProt Q9UQB9); test: Inhibition of AURKC (unknown origin)
[2] = molecular target: Cyclin-dependent kinase 5/CDK5 activator 1 (Homo sapiens, UniProt Q00535); test: Inhibition of CDK5/p35 (unknown origin); format: protein-complex assay
Ephrin type-B receptor 1 = Ephrin type-B receptor 1 (Homo sapiens, UniProt P54762); test: Inhibition of EPHB1 (unknown origin)
[3] = molecular target: Mitogen-activated protein kinase kinase kinase 8 (Homo sapiens, UniProt P41279); test: Inhibition of MAP3K8 (unknown origin)
[4] = molecular target: Mitogen-activated protein kinase kinase kinase kinase 2 (Homo sapiens, UniProt Q12851); test: Inhibition of MAP4K2 (unknown origin)
[5] = molecular target: Muscle, skeletal receptor tyrosine-protein kinase (Homo sapiens, UniProt O15146); test: Inhibition of MUSK (unknown origin)
[6] = molecular target: Myosin light chain kinase 2, skeletal/cardiac muscle (Homo sapiens, UniProt Q9H1R3); test: Inhibition of MYLK2 (unknown origin)
[7] = molecular target: T1, BDNF/NT-3 growth factors receptor (Homo sapiens, UniProt Q16620); test: Inhibition of NTRK2 (unknown origin)
[8] = molecular target: Serine/threonine-protein kinase PLK3 (Homo sapiens, UniProt Q9H4B4); test: Inhibition of PLK3 (unknown origin)
[9] = molecular target: Proto-oncogene tyrosine-protein kinase ROS (Homo sapiens, UniProt P08922); test: Inhibition of ROS1 (unknown origin)
[10] = molecular target: G protein-coupled receptor kinase 3 (Homo sapiens, UniProt P35626); test: Inhibition of ADRBK2 (unknown origin)
[11] = molecular target: RAC-alpha serine/threonine-protein kinase (Homo sapiens, UniProt P31749); test: Inhibition of AKT1 (unknown origin)
[12] = molecular target: Tyrosine-protein kinase Blk (Homo sapiens, UniProt P51451); test: Inhibition of BLK (unknown origin)
[13] = molecular target: Tyrosine-protein kinase CSK (Homo sapiens, UniProt P41240); test: Inhibition of CSK (unknown origin)
[14] = molecular target: Casein kinase I isoform gamma-2 (Homo sapiens, UniProt P78368); test: Inhibition of CSNK1G2 (unknown origin)
Ephrin type-A receptor 8 = Ephrin type-A receptor 8 (Homo sapiens, UniProt P29322); test: Inhibition of EPHA8 (unknown origin)
[15] = molecular target: Tyrosine-protein kinase Fes/Fps (Homo sapiens, UniProt P07332); test: Inhibition of FES (unknown origin)
[16] = molecular target: Fibroblast growth factor receptor 1 (Homo sapiens, UniProt P11362); test: Inhibition of FGFR1 (unknown origin)
[17] = molecular target: Vascular endothelial growth factor receptor 1 (Homo sapiens, UniProt P17948); test: Inhibition of FLT1 (unknown origin)
Rhodopsin kinase GRK7 = Rhodopsin kinase GRK7 (Homo sapiens, UniProt Q8WTQ7); test: Inhibition of GRK7 (unknown origin)
[18] = molecular target: Insulin-like growth factor 1 receptor (Homo sapiens, UniProt P08069); test: Inhibition of IGF1R (unknown origin)
[19] = molecular target: Tyrosine-protein kinase ITK/TSK (Homo sapiens, UniProt Q08881); test: Inhibition of ITK (unknown origin)
[20] = molecular target: Mitogen-activated protein kinase 3 (Homo sapiens, UniProt P27361); test: Inhibition of MAPK3 (unknown origin)
[21] = molecular target: MAP kinase-activated protein kinase 2 (Homo sapiens, UniProt P49137); test: Inhibition of MAPKAPK2 (unknown origin)
[22] = molecular target: Serine/threonine-protein kinase Nek2 (Homo sapiens, UniProt P51955); test: Inhibition of NEK2 (unknown origin)
[23] = molecular target: Phosphorylase b kinase gamma catalytic chain, liver/testis isoform (Homo sapiens, UniProt P15735); test: Inhibition of PHKG2 (unknown origin)
[24] = molecular target: Serine/threonine-protein kinase PLK1 (Homo sapiens, UniProt P53350); test: Inhibition of PLK1 (unknown origin)
[25] = molecular target: Tyrosine-protein kinase Srms (Homo sapiens, UniProt Q9H3Y6); test: Inhibition of SRMS (unknown origin)
SRSF protein kinase 1 = SRSF protein kinase 1 (Homo sapiens, UniProt Q96SB4); test: Inhibition of SRPK1 (unknown origin)
SRSF protein kinase 2 = SRSF protein kinase 2 (Homo sapiens, UniProt P78362); test: Inhibition of SRPK2 (unknown origin)
[26] = molecular target: Serine/threonine-protein kinase 25 (Homo sapiens, UniProt O00506); test: Inhibition of STK25 (unknown origin)
BaF3 = test: Antiproliferative activity against mouse BaF3 cells harboring TEL-JAK2 measured after 72 hrs by Alamar blue staining based analysis; format: functional, cell-based; conditions: BaF3, 72 h
In short: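 Murine Ba/F3 cells carrying TEL/JAK2 or TEL/JAK3 fusions, grown in DMEM with 10% fetal calf serum. Compound stocks in DMSO were diluted in culture medium. Proliferation was read by Alamar Blue after 72 h incubation at 37 °C under 5% CO2.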

[27] = molecular target: Tyrosine-protein kinase JAK2 (Homo sapiens) (UniProt O60674); conditions: dose 100.0 nM
[28] = molecular target: Serine/threonine-protein kinase D1 (Homo sapiens) (UniProt Q15139); conditions: dose 100.0 nM
[29] = molecular target: Tyrosine-protein kinase ABL1 (Homo sapiens) (UniProt P00519); conditions: dose 100.0 nM
[30] = molecular target: Calcium/calmodulin-dependent protein kinase type 1D (Homo sapiens, UniProt Q8IU85); conditions: dose 100.0 nM
[31] = molecular target: Tyrosine-protein kinase Fgr (Homo sapiens) (UniProt P09769); conditions: dose 100.0 nM
[32] = molecular target: Vascular endothelial growth factor receptor 2 (Homo sapiens, UniProt P35968); conditions: dose 100.0 nM
[33] = molecular target: Mitogen-activated protein kinase kinase kinase kinase 2 (Homo sapiens) (UniProt Q12851); conditions: dose 100.0 nM
[34] = molecular target: Serine/threonine-protein kinase 26 (Homo sapiens, UniProt Q9P289); conditions: dose 100.0 nM
[35] = molecular target: T1, BDNF/NT-3 growth factors receptor; conditions: dose 100.0 nM
[36] = molecular target: Serine/threonine-protein kinase PAK 4 (Homo sapiens, UniProt O96013); conditions: dose 100.0 nM
[37] = tested on: RAF proto-oncogene serine/threonine-protein kinase (Homo sapiens), P04049 [Y340D]; conditions: dose 100.0 nM
[38] = molecular target: Ribosomal protein S6 kinase alpha-1 (Homo sapiens) (UniProt Q15418); conditions: dose 100.0 nM
[39] = molecular target: Ribosomal protein S6 kinase beta-1 (Homo sapiens, UniProt P23443); conditions: dose 100.0 nM

Sequence of Muscle, skeletal receptor tyrosine-protein kinase (O15146 whole entry): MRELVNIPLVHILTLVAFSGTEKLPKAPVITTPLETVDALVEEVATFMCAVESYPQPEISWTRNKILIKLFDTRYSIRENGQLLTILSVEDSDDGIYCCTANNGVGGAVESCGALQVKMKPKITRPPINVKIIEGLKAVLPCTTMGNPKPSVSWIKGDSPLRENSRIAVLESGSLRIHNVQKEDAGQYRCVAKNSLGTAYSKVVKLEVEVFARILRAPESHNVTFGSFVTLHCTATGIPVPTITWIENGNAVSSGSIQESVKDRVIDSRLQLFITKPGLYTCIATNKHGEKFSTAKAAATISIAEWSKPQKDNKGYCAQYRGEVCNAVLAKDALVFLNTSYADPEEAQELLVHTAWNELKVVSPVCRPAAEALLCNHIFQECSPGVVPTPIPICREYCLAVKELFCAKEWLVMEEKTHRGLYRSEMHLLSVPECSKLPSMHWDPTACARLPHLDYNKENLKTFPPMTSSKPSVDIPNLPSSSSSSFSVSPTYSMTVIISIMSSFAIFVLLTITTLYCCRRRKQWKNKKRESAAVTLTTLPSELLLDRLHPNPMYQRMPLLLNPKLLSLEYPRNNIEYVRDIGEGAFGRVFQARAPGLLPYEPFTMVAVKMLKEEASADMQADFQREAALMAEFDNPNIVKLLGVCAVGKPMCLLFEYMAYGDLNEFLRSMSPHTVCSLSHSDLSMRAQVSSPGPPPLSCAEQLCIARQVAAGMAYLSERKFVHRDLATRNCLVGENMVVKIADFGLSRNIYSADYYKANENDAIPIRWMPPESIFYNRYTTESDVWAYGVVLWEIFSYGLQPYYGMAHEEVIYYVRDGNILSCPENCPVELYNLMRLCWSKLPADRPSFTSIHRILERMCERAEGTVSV
Sequence of Mitogen-activated protein kinase 3 (P27361 whole entry): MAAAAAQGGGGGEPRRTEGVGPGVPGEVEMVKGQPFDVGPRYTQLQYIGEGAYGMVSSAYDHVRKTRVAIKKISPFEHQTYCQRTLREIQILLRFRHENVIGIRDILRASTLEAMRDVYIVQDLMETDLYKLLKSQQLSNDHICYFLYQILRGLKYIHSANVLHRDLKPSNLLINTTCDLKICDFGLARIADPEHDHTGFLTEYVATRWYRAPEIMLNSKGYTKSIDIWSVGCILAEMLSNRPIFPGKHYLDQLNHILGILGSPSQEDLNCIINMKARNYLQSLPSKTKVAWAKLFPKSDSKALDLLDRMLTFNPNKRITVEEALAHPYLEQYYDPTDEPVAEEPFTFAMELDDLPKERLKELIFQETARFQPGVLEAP
Sequence of Serine/threonine-protein kinase D1 (Homo sapiens) (Q15139 whole entry): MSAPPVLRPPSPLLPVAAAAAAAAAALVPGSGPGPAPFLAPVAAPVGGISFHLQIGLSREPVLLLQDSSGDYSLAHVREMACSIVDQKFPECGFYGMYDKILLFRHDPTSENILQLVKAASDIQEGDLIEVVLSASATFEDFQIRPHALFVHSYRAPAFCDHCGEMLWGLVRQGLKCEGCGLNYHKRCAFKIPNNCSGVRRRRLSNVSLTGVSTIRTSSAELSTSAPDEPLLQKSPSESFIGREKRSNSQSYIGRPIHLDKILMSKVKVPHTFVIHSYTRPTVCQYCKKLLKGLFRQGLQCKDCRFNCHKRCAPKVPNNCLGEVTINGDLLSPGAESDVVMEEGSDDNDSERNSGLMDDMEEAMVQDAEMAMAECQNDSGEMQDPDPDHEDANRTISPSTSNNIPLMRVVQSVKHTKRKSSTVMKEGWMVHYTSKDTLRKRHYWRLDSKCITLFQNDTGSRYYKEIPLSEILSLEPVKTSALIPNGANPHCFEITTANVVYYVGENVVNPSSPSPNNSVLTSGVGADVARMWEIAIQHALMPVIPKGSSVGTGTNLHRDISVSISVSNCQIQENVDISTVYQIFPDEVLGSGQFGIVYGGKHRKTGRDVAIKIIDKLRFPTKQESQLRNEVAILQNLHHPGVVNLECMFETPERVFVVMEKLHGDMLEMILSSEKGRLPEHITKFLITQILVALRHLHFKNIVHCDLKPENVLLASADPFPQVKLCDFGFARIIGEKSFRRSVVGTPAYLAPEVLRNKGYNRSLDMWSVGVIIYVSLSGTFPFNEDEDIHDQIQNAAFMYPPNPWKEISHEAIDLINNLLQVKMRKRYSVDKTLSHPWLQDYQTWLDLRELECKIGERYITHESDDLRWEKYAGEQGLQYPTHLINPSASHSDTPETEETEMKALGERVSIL
Sequence of MAP kinase-activated protein kinase 2 (P49137 whole entry): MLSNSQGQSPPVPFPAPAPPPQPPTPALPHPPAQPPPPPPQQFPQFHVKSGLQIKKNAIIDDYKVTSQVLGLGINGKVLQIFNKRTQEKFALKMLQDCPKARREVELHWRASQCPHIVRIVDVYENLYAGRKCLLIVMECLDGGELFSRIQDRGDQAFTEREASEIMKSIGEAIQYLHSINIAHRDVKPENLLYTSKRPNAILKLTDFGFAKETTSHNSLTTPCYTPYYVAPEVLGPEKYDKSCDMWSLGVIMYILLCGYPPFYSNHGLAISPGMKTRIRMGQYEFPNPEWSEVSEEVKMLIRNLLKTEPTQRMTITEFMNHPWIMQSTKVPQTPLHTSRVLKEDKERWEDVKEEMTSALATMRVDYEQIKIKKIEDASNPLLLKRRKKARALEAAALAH
Sequence of Serine/threonine-protein kinase PAK 4 (O96013 whole entry, looked up): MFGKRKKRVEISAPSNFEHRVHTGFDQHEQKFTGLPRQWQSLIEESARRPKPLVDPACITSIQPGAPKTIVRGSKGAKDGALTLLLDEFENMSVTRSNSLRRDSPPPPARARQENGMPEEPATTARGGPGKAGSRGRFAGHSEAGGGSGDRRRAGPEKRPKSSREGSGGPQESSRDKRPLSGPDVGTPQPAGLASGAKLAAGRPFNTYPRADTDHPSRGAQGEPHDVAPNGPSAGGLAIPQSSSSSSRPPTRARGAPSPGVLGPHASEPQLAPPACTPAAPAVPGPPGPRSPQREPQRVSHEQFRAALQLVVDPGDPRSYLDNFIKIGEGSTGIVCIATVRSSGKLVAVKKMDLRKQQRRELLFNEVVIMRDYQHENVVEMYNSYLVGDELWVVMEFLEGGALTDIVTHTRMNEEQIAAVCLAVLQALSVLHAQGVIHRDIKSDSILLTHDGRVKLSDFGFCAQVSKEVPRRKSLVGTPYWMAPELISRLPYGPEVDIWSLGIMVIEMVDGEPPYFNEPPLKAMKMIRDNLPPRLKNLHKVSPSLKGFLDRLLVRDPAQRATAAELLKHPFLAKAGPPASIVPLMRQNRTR
Sequence of Ribosomal protein S6 kinase alpha-1 (Homo sapiens) (Q15418 whole entry): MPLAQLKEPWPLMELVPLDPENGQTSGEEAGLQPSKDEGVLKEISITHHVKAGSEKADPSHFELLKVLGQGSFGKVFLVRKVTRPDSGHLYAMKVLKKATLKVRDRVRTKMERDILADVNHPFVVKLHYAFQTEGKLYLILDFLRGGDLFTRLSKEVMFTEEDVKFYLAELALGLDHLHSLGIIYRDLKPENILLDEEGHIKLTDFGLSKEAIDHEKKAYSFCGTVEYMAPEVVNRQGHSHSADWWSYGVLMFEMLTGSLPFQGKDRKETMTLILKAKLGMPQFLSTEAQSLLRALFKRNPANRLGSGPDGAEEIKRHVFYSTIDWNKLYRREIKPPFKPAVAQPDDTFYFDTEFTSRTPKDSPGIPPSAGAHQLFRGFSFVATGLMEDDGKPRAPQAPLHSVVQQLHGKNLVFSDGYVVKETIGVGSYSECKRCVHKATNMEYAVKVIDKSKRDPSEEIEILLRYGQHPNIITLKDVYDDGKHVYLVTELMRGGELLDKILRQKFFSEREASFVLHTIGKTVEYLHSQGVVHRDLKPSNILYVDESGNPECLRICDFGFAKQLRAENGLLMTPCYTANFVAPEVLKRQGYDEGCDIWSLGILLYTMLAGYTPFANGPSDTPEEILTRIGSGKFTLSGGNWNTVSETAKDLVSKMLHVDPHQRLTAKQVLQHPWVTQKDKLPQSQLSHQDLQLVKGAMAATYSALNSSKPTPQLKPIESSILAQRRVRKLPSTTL
Sequence of Tyrosine-protein kinase Fes/Fps (P07332 whole entry): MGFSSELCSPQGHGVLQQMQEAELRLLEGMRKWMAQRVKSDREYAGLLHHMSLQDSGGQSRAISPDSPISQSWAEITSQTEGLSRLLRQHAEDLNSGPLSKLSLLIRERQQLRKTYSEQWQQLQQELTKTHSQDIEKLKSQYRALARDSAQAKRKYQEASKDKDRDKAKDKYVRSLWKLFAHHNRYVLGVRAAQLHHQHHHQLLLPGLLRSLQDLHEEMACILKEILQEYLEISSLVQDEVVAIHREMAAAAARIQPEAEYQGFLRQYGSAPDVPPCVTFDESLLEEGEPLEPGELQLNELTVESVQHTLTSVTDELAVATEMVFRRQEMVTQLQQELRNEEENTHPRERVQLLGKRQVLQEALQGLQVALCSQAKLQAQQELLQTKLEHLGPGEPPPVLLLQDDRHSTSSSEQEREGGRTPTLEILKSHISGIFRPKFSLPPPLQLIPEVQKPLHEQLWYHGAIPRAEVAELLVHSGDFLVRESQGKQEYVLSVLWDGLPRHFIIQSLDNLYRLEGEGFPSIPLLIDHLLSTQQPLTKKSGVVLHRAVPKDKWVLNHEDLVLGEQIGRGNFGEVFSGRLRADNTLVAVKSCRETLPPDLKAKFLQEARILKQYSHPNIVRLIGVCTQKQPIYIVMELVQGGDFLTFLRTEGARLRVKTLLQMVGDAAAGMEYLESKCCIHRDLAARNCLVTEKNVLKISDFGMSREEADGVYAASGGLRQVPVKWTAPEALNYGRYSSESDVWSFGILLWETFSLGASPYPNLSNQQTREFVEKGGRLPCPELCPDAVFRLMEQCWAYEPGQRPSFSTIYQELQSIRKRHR
Sequence of Aurora kinase B (Q96GD4 whole entry): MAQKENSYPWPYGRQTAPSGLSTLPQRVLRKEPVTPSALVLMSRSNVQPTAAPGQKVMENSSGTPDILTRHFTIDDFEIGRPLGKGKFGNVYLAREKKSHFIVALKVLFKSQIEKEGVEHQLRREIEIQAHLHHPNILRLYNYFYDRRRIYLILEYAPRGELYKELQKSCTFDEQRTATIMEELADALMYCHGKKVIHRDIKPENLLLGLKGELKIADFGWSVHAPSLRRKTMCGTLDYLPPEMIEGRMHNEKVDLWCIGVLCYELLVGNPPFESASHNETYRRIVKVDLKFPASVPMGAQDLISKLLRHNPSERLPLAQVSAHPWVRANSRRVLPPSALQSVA

IC50 [1]: < 100 nM
IC50 (Aurora kinase B): < 1000 nM
IC50 (Aurora kinase C): < 1000 nM
IC50 [2]: < 1000 nM
IC50 (Ephrin type-B receptor 1): < 1000 nM
IC50 [3]: < 1000 nM
IC50 [4]: < 1000 nM
IC50 [5]: < 1000 nM
IC50 [6]: < 1000 nM
IC50 [7]: < 1000 nM
IC50 [8]: < 1000 nM
IC50 [9]: < 1000 nM
IC50 [10]: > 1000 nM
IC50 [11]: > 1000 nM
IC50 [12]: > 1000 nM
IC50 [13]: > 1000 nM
IC50 [14]: > 1000 nM
IC50 (Ephrin type-A receptor 8): > 1000 nM
IC50 [15]: > 1000 nM
IC50 [16]: > 1000 nM
IC50 [17]: > 1000 nM
IC50 (Rhodopsin kinase GRK7): > 1000 nM
IC50 [18]: > 1000 nM
IC50 [19]: > 1000 nM
IC50 [20]: > 1000 nM
IC50 [21]: > 1000 nM
IC50 [22]: > 1000 nM
IC50 [23]: > 1000 nM
IC50 [24]: > 1000 nM
IC50 [25]: > 1000 nM
IC50 (SRSF protein kinase 1): > 1000 nM
IC50 (SRSF protein kinase 2): > 1000 nM
IC50 [26]: > 1000 nM
IC50 (BaF3): 724 nM
inhibition [27]: > 50%
inhibition [28]: > 50%
inhibition [29]: < 50%
inhibition [30]: < 50%
inhibition [31]: < 50%
inhibition [32]: < 50%
inhibition [33]: < 50%
inhibition [34]: < 50%
inhibition [35]: < 50%
inhibition [36]: < 50%
inhibition [37]: < 50%
inhibition [38]: < 50%
inhibition [39]: < 50%
Compound: N#CCNC(=O)c1ccc(-c2ccnc(Nc3ccc(N4CCOCC4)cc3)n2)cc1 [MOMELOTINIB]
